Experimental data published in ChEMBL document CHEMBL1123286 (J Med Chem, 1986).
Where a SMILES comes first, the peptide text is derived from it. [ ]: non-standard residue; d: D form.

How the values were obtained:
[1] = target: Opioid receptors; mu/kappa/delta; assay: In vitro opioid inhibitory activity against in guinea pig ileum; assay type: functional, tissue-based, Cavia porcellus
[2] = system: Mus musculus; assay: In vivo opioid activity was evaluated by determining analgesia in the mouse by the tail-flick test Relative potency with respect to morphine when administered through subcutaneous route; assay type: functional
Method in brief: (§1)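 Mouse tail-flick analgesia in Swiss-Webster mice (23–25 g) with 55 °C water, compound given icv or sc in saline (4 μL). Cut-off was 10 s; %analgesia was computed from pre- and post-dose latencies. At least 10 animals per dose, with ED50 taken at peak activity.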

[3] = system: Mus musculus; assay: In vivo opioid activity was evaluated by determining analgesia in the mouse by the tail-flick test when administered through intracerebroventricular route; assay type: functional
Method in brief: (§2)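 Swiss-Webster mice (23–25 g), tail-flick test with 55 °C water as the stimulus. Compound was given icv or sc in saline (4 μL), with latency read before and at various times after dosing. Cut-off was 10 s. %analgesia = (T−T0)/(10−T0)×100. At least 10 animals per dose; ED50 taken at time of peak activity. Naloxone pretreatment 0.5–1 mg/kg sc.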

[4] = system: Mus musculus; assay: In vivo opioid activity was evaluated by determining analgesia in the mouse by the tail-flick test, relative potency with respect to morphine intracerebroventricular route; assay type: functional; method in brief: as §1
[5] = system: Mus musculus; assay: In vivo opioid activity was evaluated by determining analgesia in the mouse by the tail-flick test, when administered through Subcutaneous route; assay type: functional; conditions: sc; method in brief: as §2
[6] = system: Mus musculus; assay: In Vivo opioid activity was evaluated by determining analgesia in the mouse by the tail-flick test when administered through intra cerebro ventricular route; assay type: functional; method in brief: as §2
[7] = target: Opioid receptors; mu/kappa/delta (Homo sapiens, UniProt P41145+P41143+P35372); assay: In vitro inhibitory activity against opioid activity in guinea pig ileum, relative to H-Tyr-D-MetO-Phe-Gly-NH2; assay type: tissue-based; conditions: Cavia porcellus, target entry is the homologue from another species
[8] = system: Mus musculus; assay: In vivo opioid activity was evaluated by determining analgesia in the mouse by the tail-flick test. Relative potency with respect to morphine when administered through subcutaneous route; assay type: functional; method in brief: as §1
[9] = system: Mus musculus; assay: In vivo opioid activity was evaluated by determining analgesia in the mouse by the tail-flick test, relative potency with respect to morphine intra cerebro ventricular route; assay type: functional; method in brief: as §1
[10] = system: Mus musculus; assay: In vivo opioid activity was evaluated by determining analgesia in the mouse by the tail-flick test, when administered through subcutaneous route; assay type: functional; conditions: sc; method in brief: as §2
[11] = system: Mus musculus; assay: In vivo opioid activity was evaluated by determining analgesia in the mouse by the tail-flick test, Relative potency with respect to morphine intracerebroventricular route; assay type: functional; method in brief: as §1
[12] = system: Mus musculus; assay: In vivo opioid activity was evaluated by determining analgesia in the mouse by the tail-flick test when administered through intra cerebro ventricular route; conditions: Cardiac ventricle

Chain of Opioid receptors; mu/kappa/delta (Homo sapiens, UniProt P41145+P41143+P35372) (P35372 whole entry, looked up): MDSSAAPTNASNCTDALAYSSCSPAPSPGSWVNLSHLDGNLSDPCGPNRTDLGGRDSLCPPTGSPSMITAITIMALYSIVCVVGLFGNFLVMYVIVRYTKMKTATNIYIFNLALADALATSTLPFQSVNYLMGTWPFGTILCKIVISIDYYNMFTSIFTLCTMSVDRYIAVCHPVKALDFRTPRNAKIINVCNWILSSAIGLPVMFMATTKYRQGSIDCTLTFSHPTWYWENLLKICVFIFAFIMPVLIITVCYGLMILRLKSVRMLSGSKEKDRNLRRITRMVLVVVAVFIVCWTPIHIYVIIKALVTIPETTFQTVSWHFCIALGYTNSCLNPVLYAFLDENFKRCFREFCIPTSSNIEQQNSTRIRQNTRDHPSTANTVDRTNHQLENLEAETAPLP
Chain of Opioid receptors; mu/kappa/delta (Homo sapiens, UniProt P41145+P41143+P35372) (P41143 whole entry, looked up): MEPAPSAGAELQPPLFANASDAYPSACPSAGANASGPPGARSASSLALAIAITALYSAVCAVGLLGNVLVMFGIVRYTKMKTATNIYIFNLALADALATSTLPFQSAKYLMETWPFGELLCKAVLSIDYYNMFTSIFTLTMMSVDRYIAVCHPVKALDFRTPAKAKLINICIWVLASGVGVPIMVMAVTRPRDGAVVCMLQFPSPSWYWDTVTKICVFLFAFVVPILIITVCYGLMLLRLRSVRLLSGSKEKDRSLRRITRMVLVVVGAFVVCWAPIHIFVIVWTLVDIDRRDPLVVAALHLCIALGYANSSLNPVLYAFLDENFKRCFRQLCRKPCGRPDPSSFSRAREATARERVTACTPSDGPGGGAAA
Chain of Opioid receptors; mu/kappa/delta (Homo sapiens, UniProt P41145+P41143+P35372) (P41145 whole entry, looked up): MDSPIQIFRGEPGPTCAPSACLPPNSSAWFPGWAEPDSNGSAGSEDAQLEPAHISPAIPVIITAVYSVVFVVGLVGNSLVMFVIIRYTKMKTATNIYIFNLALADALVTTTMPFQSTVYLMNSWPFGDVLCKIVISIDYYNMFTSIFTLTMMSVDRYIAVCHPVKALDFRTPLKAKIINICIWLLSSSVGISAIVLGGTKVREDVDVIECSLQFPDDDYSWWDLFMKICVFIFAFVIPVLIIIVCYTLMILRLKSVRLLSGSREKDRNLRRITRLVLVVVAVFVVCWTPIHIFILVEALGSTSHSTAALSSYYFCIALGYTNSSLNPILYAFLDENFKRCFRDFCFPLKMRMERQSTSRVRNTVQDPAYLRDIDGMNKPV

| SMILES | IC50 [1] [nM] | Relative potency [2] | ED50 [3] [pmol/mouse] | Relative potency [4] | ED50 [5] [µmol/kg] | ED50 [10] [µmol/kg] | further results |
| --- | --- | --- | --- | --- | --- | --- | --- |
| CN(CC(=O)NC12CC3CC(CC(C3)C1)C2)C(=O)[C@H](Cc1ccccc1)NC(=O)[C@@H](CC[S+](C)[O-])NC(=O)[C@@H](N)Cc1ccc(O)cc1 (some centres undefined) | 25.5 | 2.3 | 60.6 | 50 | 4.82 | – | – |
| C[S+]([O-])CC[C@@H](NC(=O)[C@@H](N)Cc1ccc(O)cc1)C(=O)N[C@@H](Cc1ccccc1)C(=O)NCC(=O)NC12CC3CC(CC(C3)C1)C2 (some centres undefined) | 22 | 2.8 | 30.4 | 100 | 3.93 | – | – |
| CSCC[C@@H](NC(=O)[C@@H](N)Cc1ccc(O)cc1)C(=O)N[C@@H](Cc1ccccc1)C(=O)NCC(N)=O (H-Y[dM]FG-NH2) | 97.6 | – | – | – | 12.1 | – | ED50 [6]: 87.5 µmol/kg; Relative potency [7]: 0.1; Relative potency [8]: 0.9; Relative potency [9]: 35 |
| C[S+]([O-])CC[C@@H](NC(=O)[C@@H](N)Cc1ccc(O)cc1)C(=O)N[C@@H](Cc1ccccc1)C(=O)NCC(N)=O (some centres undefined) | – | – | 1.97 | – | – | 0.65 | – |
| C[S+]([O-])CC[C@@H](NC(=O)[C@@H](N)Cc1ccc(O)cc1)C(=O)N[C@@H](Cc1ccccc1)C(=O)NCC(=O)NCc1ccccc1 (some centres undefined) | 21 | 3.1 | 18.1 | – | – | 3.51 | Relative potency [11]: 167 |
| CC(NC(=O)CNC(=O)[C@H](Cc1ccccc1)NC(=O)[C@@H](CC[S+](C)[O-])NC(=O)[C@@H](N)Cc1ccc(O)cc1)c1ccccc1 (some centres undefined) | 72.1 | 1.8 | 83.6 | 36 | – | 5.81 | – |
| CN1CC[C@]23c4c5ccc(O)c4O[C@H]2[C@@H](O)C=C[C@H]3[C@H]1C5 [MORPHINE] | – | – | – | – | – | – | ED50 [12]: 3030 µmol/kg |
